Assay results reported in ChEMBL document CHEMBL3108700, “Designing anti-inflammatory drugs from parasitic worms: a synthetic small molecule analogue of the Acanthocheilonema viteae product ES-62 prevents development of collagen-induced arthritis” (J Med Chem, 2013).
Activity calls are given as the source filed them. Unless noted, the calls are words filed in the database; no cut-off is given here.

What was measured:
TLR2/TLR6 (Mus musculus) = TLR2/TLR6 (Mus musculus) (UniProt Q9QUN7+Q9EPW9); assay: Inhibition of TLR2/6 in BALB/c mouse BMDM assessed as downregulation of BLP-stimulated IL-6 level at 5 ug/ml preincubated for 18 hrs followed by BLP challenge measured after 24 hrs by ELISA relative to control; format: protein-complex assay
Summary of the method: (§1)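 BALB/c male bone marrow macrophages were differentiated 7 days with L929 supernatant (≥99% CD11b+/F4/80+). Cells were plated at 2 × 10^5/well in triplicate, rested overnight, and given compounds at 5 μg/mL for 18 h. They were then stimulated with 100 ng/mL S. minnesota LPS, 10 ng/mL Pam3CSK4 (BLP) or 0.01 μM CpG for 24 h. Supernatant IL-12p40 and IL-6 were measured by ELISA (sensitivity 16 pg/mL).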

[1] = target: T1, Toll-like receptor 4 (Mus musculus) (UniProt Q9QUK6); assay: Inhibition of TLR4 in C57BL/6 mouse BMDC assessed as reduction of LPS-induced IL-6 production at 5 ug/mL preincubated for 2 hrs prior to LPS challenge measured after 24 hrs by ELISA
T1 sequence (whole entry): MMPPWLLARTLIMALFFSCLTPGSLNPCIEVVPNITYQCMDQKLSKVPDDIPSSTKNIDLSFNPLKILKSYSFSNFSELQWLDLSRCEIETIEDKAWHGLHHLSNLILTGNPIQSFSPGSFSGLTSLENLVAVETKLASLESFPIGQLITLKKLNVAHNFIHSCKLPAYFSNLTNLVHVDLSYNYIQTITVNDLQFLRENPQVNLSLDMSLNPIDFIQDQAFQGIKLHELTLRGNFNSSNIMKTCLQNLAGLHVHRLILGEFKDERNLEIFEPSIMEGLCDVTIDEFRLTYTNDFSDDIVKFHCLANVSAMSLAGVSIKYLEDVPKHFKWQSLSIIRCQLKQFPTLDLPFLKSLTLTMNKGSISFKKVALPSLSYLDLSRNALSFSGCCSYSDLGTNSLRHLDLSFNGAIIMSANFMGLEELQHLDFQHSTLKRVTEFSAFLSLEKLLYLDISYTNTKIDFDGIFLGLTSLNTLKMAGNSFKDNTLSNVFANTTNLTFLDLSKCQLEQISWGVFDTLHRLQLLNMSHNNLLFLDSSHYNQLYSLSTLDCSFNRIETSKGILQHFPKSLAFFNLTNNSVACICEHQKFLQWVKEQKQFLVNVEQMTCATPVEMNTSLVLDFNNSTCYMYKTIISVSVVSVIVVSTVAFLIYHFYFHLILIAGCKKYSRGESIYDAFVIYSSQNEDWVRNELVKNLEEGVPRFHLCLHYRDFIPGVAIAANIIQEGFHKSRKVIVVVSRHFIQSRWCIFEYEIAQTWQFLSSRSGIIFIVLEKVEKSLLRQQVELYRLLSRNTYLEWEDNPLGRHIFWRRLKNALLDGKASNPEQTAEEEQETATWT
Summary of the method: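 C57BL/6 bone marrow DCs were generated in complete RPMI with 10 ng/mL GM-CSF. They were preincubated ± compound at 5 μg/mL for 2 h, then stimulated with LPS for 24 h. TNF-α, IL-6 and IL-23 in conditioned medium were measured by ELISA. Values are means of triplicates ± SEM pooled from 4 experiments.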

Mus musculus [2] = assay: Antiinflammatory activity in DBA/1 mouse collagen-induced arthritis model assessed as reduction in total number of DLN cells at 50 ug/kg, sc administered 2 days prior to collagen challenge continued till day 21 post collagen challenge; format: functional, organism-based
Summary of the method: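 Dosing was 1 μg/dose or PBS given subcutaneously on days −2, 0 and 21 of CIA. Total, CD4+, CD8+ and γδ T cell numbers in draining lymph nodes were counted by flow cytometry for each mouse. Naive mice not exposed to collagen served as a further control (naive n = 7; PBS and treated n = 13).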

Mus musculus [3] = assay: Antiinflammatory activity in DBA/1 mouse collagen-induced arthritis model assessed as reduction of high disease scores at 50 ug/kg, sc administered 2 days prior to collagen challenge continued till day 21 post collagen challenge; format: functional, organism-based
Summary of the method: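 Collagen-induced arthritis mice were dosed subcutaneously (1 μg/dose) or given PBS on days −2, 0 and 21. Arthritis was scored clinically and hind paw width measured. Incidence was the % of mice with severity score ≥2 (cumulative) or ≥4 (high score). Results are mean ± SEM. Scores n = 13 per group, pooled from two experiments; paw width n = 7, from a single experiment.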

[4] = target: T1, Toll-like receptor 4 (Mus musculus); assay: Inhibition of TLR4 in BALB/c mouse BMDM assessed as downregulation of LPS-stimulated IL-6 level at 5 ug/ml preincubated for 18 hrs followed by LPS challenge measured after 24 hrs by ELISA relative to control; summary of the method: as §1

SMILES: CN(C)CCS(=O)(=O)Cc1ccc(Br)cc1
- inhibition (TLR2/TLR6 (Mus musculus)): inactive
- inhibition [1]: Active
- Activity (Mus musculus [2]): Active
- Activity (Mus musculus [3]): Active
- inhibition [4]: Active
